Assay results reported in ChEMBL document CHEMBL5150051, “Identification and Characterization of a Novel Indoleamine 2,3-Dioxygenase 1 Protein Degrader for Glioblastoma” (J Med Chem, 2022).

biological target: Protein cereblon/Indoleamine 2,3-dioxygenase 1 (Homo sapiens, UniProt P14902+Q96SW2); experiment: Protac activity at IDO1/CRBN in IFNgamma-stimulated human U87 cells assessed as IDO1 degradation at 10 uM measured after 24 hrs by Western blotting analysis relative to control; format: cell-based
How it was run: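 U87 GBM cells primed with human IFNγ 50 ng/mL for 24 h, then exposed to PROTAC at 10 μM for 24 h. Lysates run on western blot; IDO1 bands quantified by densitometry and expressed as percent of normalized IDO1 protein level.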

Protein cereblon/Indoleamine 2,3-dioxygenase 1, sequence (P14902 whole entry, looked up): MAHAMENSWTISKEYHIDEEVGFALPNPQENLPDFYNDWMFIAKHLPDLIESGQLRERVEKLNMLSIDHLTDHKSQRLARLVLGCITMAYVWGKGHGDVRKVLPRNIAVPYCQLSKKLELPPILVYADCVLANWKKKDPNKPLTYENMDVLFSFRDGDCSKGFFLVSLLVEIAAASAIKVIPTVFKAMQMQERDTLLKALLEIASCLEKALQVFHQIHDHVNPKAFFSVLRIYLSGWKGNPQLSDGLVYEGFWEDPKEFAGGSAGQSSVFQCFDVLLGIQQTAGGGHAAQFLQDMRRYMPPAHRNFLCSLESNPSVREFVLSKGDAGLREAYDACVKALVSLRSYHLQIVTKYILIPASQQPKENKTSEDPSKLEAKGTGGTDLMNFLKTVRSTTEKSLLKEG
Protein cereblon/Indoleamine 2,3-dioxygenase 1, sequence (Q96SW2 whole entry, looked up): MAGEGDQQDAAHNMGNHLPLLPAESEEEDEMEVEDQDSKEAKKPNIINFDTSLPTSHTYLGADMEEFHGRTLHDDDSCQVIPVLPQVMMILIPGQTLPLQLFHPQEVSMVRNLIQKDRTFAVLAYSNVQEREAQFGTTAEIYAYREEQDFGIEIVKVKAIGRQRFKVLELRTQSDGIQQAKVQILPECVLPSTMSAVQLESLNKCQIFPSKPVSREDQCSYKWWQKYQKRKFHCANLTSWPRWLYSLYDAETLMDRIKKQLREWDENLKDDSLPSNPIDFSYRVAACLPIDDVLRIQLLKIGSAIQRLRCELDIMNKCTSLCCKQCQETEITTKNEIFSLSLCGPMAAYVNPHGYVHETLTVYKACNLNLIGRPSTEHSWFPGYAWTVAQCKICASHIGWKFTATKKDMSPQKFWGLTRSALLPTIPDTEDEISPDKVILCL

Row | Compound | Activity [%]
1 | C[C@@H](C(=O)Nc1ccc(OC2CN(C(=O)CCOCCNC(=O)COc3cccc4c3C(=O)N(C3CCC(=O)NC3=O)C4=O)C2)cc1)[C@H]1CC[C@@H](c2ccnc3ccc(F)cc32)CC1 (some centres not stated) | 86
2 | C[C@@H](C(=O)Nc1ccc(OCCOCCOCCOCCOCCNC(=O)COc2cccc3c2C(=O)N(C2CCC(=O)NC2=O)C3=O)cc1)[C@H]1CC[C@@H](c2ccnc3ccc(F)cc32)CC1 (some centres not stated) | 0
3 | C[C@@H](C(=O)Nc1ccc(OCCOCCOCCOCCOCCOCCNC(=O)COc2cccc3c2C(=O)N(C2CCC(=O)NC2=O)C3=O)cc1)[C@H]1CC[C@@H](c2ccnc3ccc(F)cc32)CC1 (some centres not stated) | 46
4 | C[C@@H](C(=O)Nc1ccc(OC2CCN(CCCOCCOCCOc3cccc4c3C(=O)N(C3CCC(=O)NC3=O)C4=O)CC2)cc1)[C@H]1CC[C@@H](c2ccnc3ccc(F)cc32)CC1 (some centres not stated) | 0
5 | C[C@@H](C(=O)Nc1ccc(OC2CN(C(=O)CCOCCOCCNC(=O)COc3cccc4c3C(=O)N(C3CCC(=O)NC3=O)C4=O)C2)cc1)[C@H]1CC[C@@H](c2ccnc3ccc(F)cc32)CC1 (some centres not stated) | 9
6 | C[C@@H](C(=O)Nc1ccc(OC2CCN(C(=O)CCOCCOCCOc3cccc4c3C(=O)N(C3CCC(=O)NC3=O)C4=O)CC2)cc1)[C@H]1CC[C@@H](c2ccnc3ccc(F)cc32)CC1 (some centres not stated) | 80
7 | C[C@@H](C(=O)Nc1ccc(OCCOCCOCCOCCOCCOCCOc2cccc3c2C(=O)N(C2CCC(=O)NC2=O)C3=O)cc1)[C@H]1CC[C@@H](c2ccnc3ccc(F)cc32)CC1 (some centres not stated) | 0
8 | C[C@@H](C(=O)Nc1ccc(OC2CCN(CCCOCCNC(=O)COc3cccc4c3C(=O)N(C3CCC(=O)NC3=O)C4=O)CC2)cc1)[C@H]1CC[C@@H](c2ccnc3ccc(F)cc32)CC1 (some centres not stated) | 66
9 | C[C@@H](C(=O)Nc1ccc(OC2CN(C(=O)CCOCCOCCOc3cccc4c3C(=O)N(C3CCC(=O)NC3=O)C4=O)C2)cc1)[C@H]1CC[C@@H](c2ccnc3ccc(F)cc32)CC1 (some centres not stated) | 74
10 | C[C@@H](C(=O)Nc1ccc(OC2CCN(C(=O)CCOCCNc3cccc4c3C(=O)N(C3CCC(=O)NC3=O)C4=O)CC2)cc1)[C@H]1CC[C@@H](c2ccnc3ccc(F)cc32)CC1 (some centres not stated) | 33
11 | C[C@@H](C(=O)Nc1ccc(OC2CCN(C(=O)CCOCCNC(=O)COc3cccc4c3C(=O)N(C3CCC(=O)NC3=O)C4=O)CC2)cc1)[C@H]1CC[C@@H](c2ccnc3ccc(F)cc32)CC1 (some centres not stated) | 38
12 | C[C@@H](C(=O)Nc1ccc(OC2CN(C(=O)CCOCCOCCNc3cccc4c3C(=O)N(C3CCC(=O)NC3=O)C4=O)C2)cc1)[C@H]1CC[C@@H](c2ccnc3ccc(F)cc32)CC1 (some centres not stated) | 94
13 | C[C@@H](C(=O)Nc1ccc(OC2CCN(C(=O)CCOCCOCCNC(=O)COc3cccc4c3C(=O)N(C3CCC(=O)NC3=O)C4=O)CC2)cc1)[C@H]1CC[C@@H](c2ccnc3ccc(F)cc32)CC1 (some centres not stated) | 81
14 | C[C@@H](C(=O)Nc1ccc(OC2CN(CCCOCCOCCNC(=O)COc3cccc4c3C(=O)N(C3CCC(=O)NC3=O)C4=O)C2)cc1)[C@H]1CC[C@@H](c2ccnc3ccc(F)cc32)CC1 (some centres not stated) | 0
15 | C[C@@H](C(=O)Nc1ccc(OCCOCCOCCOCCOCCOCCNc2cccc3c2C(=O)N(C2CCC(=O)NC2=O)C3=O)cc1)[C@H]1CC[C@@H](c2ccnc3ccc(F)cc32)CC1 (some centres not stated) | 0

More lines, now with the values ahead:

Row | Activity [%] | Compound
16 | 67 | C[C@@H](C(=O)Nc1ccc(Cl)c(OCCCNC(=O)COc2cccc3c2C(=O)N(C2CCC(=O)NC2=O)C3=O)c1)[C@H]1CC[C@@H](c2ccnc3ccc(F)cc32)CC1 (some centres not stated)
17 | 66 | C[C@@H](C(=O)Nc1ccc(Cl)c(OCCOCCNc2cccc3c2C(=O)N(C2CCC(=O)NC2=O)C3=O)c1)[C@H]1CC[C@@H](c2ccnc3ccc(F)cc32)CC1 (some centres not stated)
18 | 0 | C[C@@H](C(=O)Nc1ccc(OCCCCCCCCCCNC(=O)COc2cccc3c2C(=O)N(C2CCC(=O)NC2=O)C3=O)cc1)[C@H]1CC[C@@H](c2ccnc3ccc(F)cc32)CC1 (some centres not stated)
19 | 40 | C[C@@H](C(=O)Nc1ccc(Cl)c(OCCOCCOCCNC(=O)COc2cccc3c2C(=O)N(C2CCC(=O)NC2=O)C3=O)c1)[C@H]1CC[C@@H](c2ccnc3ccc(F)cc32)CC1 (some centres not stated)
20 | 0 | C[C@@H](C(=O)Nc1ccc(OCCOCCOCCOCCOc2cccc3c2C(=O)N(C2CCC(=O)NC2=O)C3=O)cc1)[C@H]1CC[C@@H](c2ccnc3ccc(F)cc32)CC1 (some centres not stated)
21 | 94 | C[C@@H](C(=O)Nc1ccc(OCCOCCOCCOc2cccc3c2C(=O)N(C2CCC(=O)NC2=O)C3=O)cc1)[C@H]1CC[C@@H](c2ccnc3ccc(F)cc32)CC1 (some centres not stated)
22 | 0 | C[C@@H](C(=O)Nc1ccc(OCCCCNc2cccc3c2C(=O)N(C2CCC(=O)NC2=O)C3=O)cc1)[C@H]1CC[C@@H](c2ccnc3ccc(F)cc32)CC1 (some centres not stated)
23 | 0 | C[C@@H](C(=O)Nc1ccc(Cl)c(OCCCCCCCCCNC(=O)COc2cccc3c2C(=O)N(C2CCC(=O)NC2=O)C3=O)c1)[C@H]1CC[C@@H](c2ccnc3ccc(F)cc32)CC1 (some centres not stated)
24 | 0 | C[C@@H](C(=O)Nc1ccc(Cl)c(OCCOCCOCCOCCNC(=O)COc2cccc3c2C(=O)N(C2CCC(=O)NC2=O)C3=O)c1)[C@H]1CC[C@@H](c2ccnc3ccc(F)cc32)CC1 (some centres not stated)
25 | 36 | C[C@@H](C(=O)Nc1ccc(Cl)c(OCCCNc2cccc3c2C(=O)N(C2CCC(=O)NC2=O)C3=O)c1)[C@H]1CC[C@@H](c2ccnc3ccc(F)cc32)CC1 (some centres not stated)
26 | 0 | C[C@@H](C(=O)Nc1ccc(Cl)c(OCCOCCOCCOCCOCCNC(=O)COc2cccc3c2C(=O)N(C2CCC(=O)NC2=O)C3=O)c1)[C@H]1CC[C@@H](c2ccnc3ccc(F)cc32)CC1 (some centres not stated)
27 | 0 | C[C@@H](C(=O)Nc1ccc(OCCCCOc2cccc3c2C(=O)N(C2CCC(=O)NC2=O)C3=O)cc1)[C@H]1CC[C@@H](c2ccnc3ccc(F)cc32)CC1 (some centres not stated)
28 | 71 | C[C@@H](C(=O)Nc1ccc(Cl)c(OCCOCCOCCNc2cccc3c2C(=O)N(C2CCC(=O)NC2=O)C3=O)c1)[C@H]1CC[C@@H](c2ccnc3ccc(F)cc32)CC1 (some centres not stated)
29 | 16 | C[C@@H](C(=O)Nc1ccc(Cl)c(OCCCCCCCCCOc2cccc3c2C(=O)N(C2CCC(=O)NC2=O)C3=O)c1)[C@H]1CC[C@@H](c2ccnc3ccc(F)cc32)CC1 (some centres not stated)
30 | 49 | C[C@@H](C(=O)Nc1ccc(Cl)c(OCCCOc2cccc3c2C(=O)N(C2CCC(=O)NC2=O)C3=O)c1)[C@H]1CC[C@@H](c2ccnc3ccc(F)cc32)CC1 (some centres not stated)
31 | 13 | C[C@@H](C(=O)Nc1ccc(Cl)c(OCCOCCOCCOCCOc2cccc3c2C(=O)N(C2CCC(=O)NC2=O)C3=O)c1)[C@H]1CC[C@@H](c2ccnc3ccc(F)cc32)CC1 (some centres not stated)
32 | 0 | C[C@@H](C(=O)Nc1ccc(Cl)c(OCCCCCCCCCNc2cccc3c2C(=O)N(C2CCC(=O)NC2=O)C3=O)c1)[C@H]1CC[C@@H](c2ccnc3ccc(F)cc32)CC1 (some centres not stated)
33 | 47 | C[C@@H](C(=O)Nc1ccc(OCCOCCOCCNC(=O)COc2cccc3c2C(=O)N(C2CCC(=O)NC2=O)C3=O)cc1)[C@H]1CC[C@@H](c2ccnc3ccc(F)cc32)CC1 (some centres not stated)
34 | 0 | C[C@@H](C(=O)Nc1ccc(OCCOCCOCCOCCOCCOc2cccc3c2C(=O)N(C2CCC(=O)NC2=O)C3=O)cc1)[C@H]1CC[C@@H](c2ccnc3ccc(F)cc32)CC1 (some centres not stated)
35 | 0 | C[C@@H](C(=O)Nc1ccc(Cl)c(OCCOCCOCCOCCOCCOc2cccc3c2C(=O)N(C2CCC(=O)NC2=O)C3=O)c1)[C@H]1CC[C@@H](c2ccnc3ccc(F)cc32)CC1 (some centres not stated)
36 | 86 | C[C@@H](C(=O)Nc1ccc(OC2CN(C(=O)CCOCCOc3cccc4c3C(=O)N(C3CCC(=O)NC3=O)C4=O)C2)cc1)[C@H]1CC[C@@H](c2ccnc3ccc(F)cc32)CC1 (some centres not stated)
37 | 88 | C[C@@H](C(=O)Nc1ccc(Cl)c(OCCOCCOCCOc2cccc3c2C(=O)N(C2CCC(=O)NC2=O)C3=O)c1)[C@H]1CC[C@@H](c2ccnc3ccc(F)cc32)CC1 (some centres not stated)
